Published values pooled from the literature.
Lines come from different studies, so protocols differ.
Target: BDNF/NT-3 growth factors receptor (NTRK2, Homo sapiens, UniProt Q16620)

CSc1cccnc1N1CCN(Cc2nc3ccccc3[nH]2)CC1
remaining binding (cell-free assay; competition with immobilised ligand; 1 µM): 100%

C[C@@H](c1ccc(-n2cnc3c(N)ncnc32)cc1)N1CCc2nn(C)c(Cc3ccccc3)c2C1=O
remaining binding (binding; competition with immobilised ligand; 0.1 µM): 24%

COc1cnc(Nc2cccc(S(N)(=O)=O)c2)nc1N1CCN(c2ccccc2)CC1
remaining binding (binding; competition with immobilised ligand; 1 µM): 75%

Cc1cnc(Nc2ccc(C(=O)N3CCC(N4CCCC4)CC3)cc2)nc1-c1cc2ccccc2s1
remaining binding (binding; competition with immobilised ligand; 1 µM): 4.1%

N[C@H]1CCN(c2nccc(-c3cnn4ncccc34)n2)C1
remaining binding (binding; 1 µM): 100%

FC(F)(F)Oc1cccc(-c2cnc3ccc(-c4ccncc4)nn23)c1
remaining binding (cell-free assay; competition with immobilised ligand; 5 µM): 8.9%

CCCCN(CCCC)C(=O)CN1C[C@@H](c2cc(OC)c3c(c2)OCO3)[C@H](C(=O)O)[C@H]1CC(C)(C)CCC
remaining binding (cell-free assay; competition with immobilised ligand; 1 µM): 98.3%

c1cncc(-c2cccc(Nc3nccc(NC4CCCCC4)n3)c2)c1
remaining binding (binding; competition with immobilised ligand; 10 µM): 16%

O=C(NCc1ncc(C(F)(F)F)cc1Cl)c1ccc2c(c1)C1(CCS(=O)(=O)CC1)[C@@H](C1CC1)N2S(=O)(=O)c1ccc(F)cc1
remaining binding (cell-free assay; competition with immobilised ligand; 1 µM): 71%

O=C(NCCCN1CCOCC1)c1ccc(Nc2nccc(-c3cc4ccccc4s3)n2)cc1
remaining binding (binding; competition with immobilised ligand; 1 µM): 69%

COc1ccnn2ncc(-c3ccnc(N(C)C)n3)c12
remaining binding (binding; 1 µM): 87%

CN(C)CC#Cc1ccc(OCCCc2sc(N3CCc4cccc(C(=O)Nc5nc6ccccc6s5)c4C3)nc2C(=O)O)c(F)c1
remaining binding (cell-free assay; competition with immobilised ligand; 1 µM): 100%

CN(CCCC(F)(F)F)c1nccc(-c2cnn3ncccc23)n1
remaining binding (binding; 1 µM): 100%

O=C(Nc1c[nH]nc1C(=O)NC1CCNCC1)c1cc(F)cc(F)c1
remaining binding (binding; competition with immobilised ligand; 1 µM): 71%

CC1CCCN1c1nccc(-c2cnn3ncccc23)n1 (stereo not drawn)
remaining binding (binding; 1 µM): 100%

CC1=C(C#N)C(c2ccc3c(c2)c(NC(=O)c2ccccc2C)nn3C)C(C#N)=C(C)N1
remaining binding (cell-free assay; competition with immobilised ligand; 1 µM): 72%

F[C@@H]1CCN(c2nccc(-c3cnn4ncccc34)n2)C1
remaining binding (binding; 1 µM): 100%

CNC(=O)[C@@H]1CC[C@@H](n2c(-c3ccc4cnccc4c3)nc3ccc(C(=O)NCc4cccc(C(N)=O)c4)cc32)C1
remaining binding (binding; competition with immobilised ligand; 1 µM): 100%

O=C(c1ccc(Nc2ncc(Cl)c(-c3cc4ccccc4s3)n2)cc1)N1CCC(N2CCCC2)CC1
remaining binding (binding; competition with immobilised ligand; 1 µM): 13%

CCOCCn1cc(C(=O)Nc2ccc(-n3nc(-c4cccnc4)cc3C(F)(F)F)cn2)ccc1=O
remaining binding (cell-free assay; competition with immobilised ligand; 1 µM): 100%

C[C@H]1CCN(c2nccc(-c3cnn4ncccc34)n2)C1
remaining binding (binding; 1 µM): 61%
